Calls of active or inactive are those of the source. No cut-off for these calls is given here.
How the values were obtained:
[1] = tested on: MIA PaCa-2; test: Antiproliferative activity against human MIA PaCa-2 cells assessed as sensitizing activity by measuring combination index at ED50 measured after 3 days in presence of ABT- 199 by Prestoblue assay; assay type: functional; details: time 3 day
Outline: (§1)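 MiaPaCa2 cells were treated for 3 days with the CDK9 degrader and a Bcl2-family inhibitor (ABT-263, ABT-199 or WEHI-539), singly and combined. Viability was read by PrestoBlue. Combination index values were calculated with CalcuSyn at effective doses ED50, ED75 and ED90.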

[2] = tested on: MIA PaCa-2; test: Antiproliferative activity against human MIA PaCa-2 cells assessed as sensitizing activity by measuring combination index at ED90 measured after 3 days in presence of ABT- 263 by Prestoblue assay; assay type: functional; details: time 3 day; outline: as §1
[3] = tested on: MIA PaCa-2; test: Antiproliferative activity against human MIA PaCa-2 cells assessed as sensitizing activity by measuring combination index at ED75 measured after 3 days in presence of ABT- 263 by Prestoblue assay; assay type: functional; details: time 3 day; outline: as §1
[4] = tested on: MIA PaCa-2; test: Antiproliferative activity against human MIA PaCa-2 cells assessed as sensitizing activity by measuring combination index at ED50 measured after 3 days in presence of ABT- 263 by Prestoblue assay; assay type: functional; details: time 3 day; outline: as §1
[5] = molecular target: T1, Protein cereblon/Cyclin-dependent kinase 9 (Homo sapiens, UniProt P50750+Q96SW2); test: Protac activity at CDK9/CRBN in human HEK293 cells assessed as degradation of CDK9 incubated for 24 hrs by Western blot analysis; assay type: cell-based
Outline: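 HEK293 cells were treated with increasing concentrations (0.01–10 μM) for 24 hr. Lysates were analysed by western blot for CDK9 degradation.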

[6] = molecular target: T1, Protein cereblon/Cyclin-dependent kinase 9; test: Protac activity at CDK9/CRBN in human HEK293 cells assessed as degradation of CDK9 at 1 uM incubated for 24 hrs by Western blot analysis relative to control; assay type: cell-based
[7] = molecular target: CDK9/Cyclin K (Homo sapiens) (UniProt P50750+O75909); test: Protac activity at Cyclin K/CRBN in human HEK293 cells assessed as degradation of cyclin K at 0.01 to 10 uM incubated for 24 hrs by Western blot analysis; assay type: cell-based; details: dose 0.01-10 µM
[8] = molecular target: T2, Protein cereblon/Cyclin-dependent kinase 12 (Homo sapiens) (UniProt Q9NYV4+Q96SW2); test: Protac activity at CDK12/CRBN in human HEK293 cells assessed as degradation of CDK12 at 0.01 to 10 uM incubated for 24 hrs by Western blot analysis; assay type: cell-based; details: dose 0.01-10 µM
T2 sequence (Q96SW2 whole entry, looked up): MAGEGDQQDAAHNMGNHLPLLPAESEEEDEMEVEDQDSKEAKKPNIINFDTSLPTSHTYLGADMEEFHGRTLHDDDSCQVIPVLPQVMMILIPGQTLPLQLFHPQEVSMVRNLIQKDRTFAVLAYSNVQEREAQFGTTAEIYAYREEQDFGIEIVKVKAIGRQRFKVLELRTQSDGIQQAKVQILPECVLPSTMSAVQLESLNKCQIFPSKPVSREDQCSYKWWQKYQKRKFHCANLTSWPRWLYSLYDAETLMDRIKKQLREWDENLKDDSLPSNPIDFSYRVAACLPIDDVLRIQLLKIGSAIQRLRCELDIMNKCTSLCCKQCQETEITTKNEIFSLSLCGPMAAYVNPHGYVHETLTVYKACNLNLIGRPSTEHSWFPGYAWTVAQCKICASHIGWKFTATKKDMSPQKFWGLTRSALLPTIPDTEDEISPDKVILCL
T2 sequence (Q9NYV4 whole entry, looked up): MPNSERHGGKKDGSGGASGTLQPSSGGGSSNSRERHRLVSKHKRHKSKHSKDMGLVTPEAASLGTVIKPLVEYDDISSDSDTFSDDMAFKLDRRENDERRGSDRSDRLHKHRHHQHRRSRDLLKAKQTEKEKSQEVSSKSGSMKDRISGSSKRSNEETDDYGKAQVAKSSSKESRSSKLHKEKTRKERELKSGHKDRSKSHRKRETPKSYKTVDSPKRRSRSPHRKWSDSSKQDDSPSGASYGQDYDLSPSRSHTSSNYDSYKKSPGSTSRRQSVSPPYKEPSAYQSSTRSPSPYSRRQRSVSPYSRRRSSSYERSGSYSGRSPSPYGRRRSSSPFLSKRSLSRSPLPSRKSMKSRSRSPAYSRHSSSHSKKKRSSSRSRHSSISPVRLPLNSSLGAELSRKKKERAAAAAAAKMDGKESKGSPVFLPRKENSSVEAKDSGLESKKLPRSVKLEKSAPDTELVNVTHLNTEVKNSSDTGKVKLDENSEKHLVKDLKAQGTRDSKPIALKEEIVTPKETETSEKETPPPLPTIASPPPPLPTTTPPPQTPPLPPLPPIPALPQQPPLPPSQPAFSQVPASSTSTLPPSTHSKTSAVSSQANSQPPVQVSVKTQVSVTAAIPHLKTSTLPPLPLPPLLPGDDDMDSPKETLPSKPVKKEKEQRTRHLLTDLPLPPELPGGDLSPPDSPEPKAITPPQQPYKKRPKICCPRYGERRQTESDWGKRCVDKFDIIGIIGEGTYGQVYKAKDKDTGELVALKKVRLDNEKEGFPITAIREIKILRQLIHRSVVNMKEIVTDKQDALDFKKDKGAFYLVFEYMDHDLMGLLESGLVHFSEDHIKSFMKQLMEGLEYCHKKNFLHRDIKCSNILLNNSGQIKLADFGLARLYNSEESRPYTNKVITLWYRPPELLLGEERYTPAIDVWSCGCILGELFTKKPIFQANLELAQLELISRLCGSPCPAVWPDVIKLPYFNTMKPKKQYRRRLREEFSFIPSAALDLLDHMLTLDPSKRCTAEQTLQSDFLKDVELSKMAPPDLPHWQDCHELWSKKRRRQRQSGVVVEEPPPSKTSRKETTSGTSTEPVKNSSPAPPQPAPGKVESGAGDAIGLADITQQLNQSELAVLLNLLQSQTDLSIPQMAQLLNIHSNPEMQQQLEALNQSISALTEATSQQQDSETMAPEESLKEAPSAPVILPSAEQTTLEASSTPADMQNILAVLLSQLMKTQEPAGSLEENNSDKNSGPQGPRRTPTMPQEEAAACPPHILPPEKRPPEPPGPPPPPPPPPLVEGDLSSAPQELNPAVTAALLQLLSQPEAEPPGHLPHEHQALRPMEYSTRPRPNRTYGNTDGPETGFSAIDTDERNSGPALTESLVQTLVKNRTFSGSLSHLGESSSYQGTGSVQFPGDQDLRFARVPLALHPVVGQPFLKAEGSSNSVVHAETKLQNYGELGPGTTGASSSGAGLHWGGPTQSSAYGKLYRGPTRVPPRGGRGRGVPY

[9] = molecular target: T3, Protein cereblon/Cyclin-dependent kinase 8 (Homo sapiens) (UniProt P49336+Q96SW2); test: Protac activity at CDK8/CRBN in human HEK293 cells assessed as degradation of CDK8 at 0.01 to 10 uM incubated for 24 hrs by Western blot analysis; assay type: cell-based; details: dose 0.01-10 µM
[10] = molecular target: T4, Protein cereblon/Cyclin-dependent kinase 7 (Homo sapiens) (UniProt P50613+Q96SW2); test: Protac activity at CDK7/CRBN in human HEK293 cells assessed as degradation of CDK7 at 0.01 to 10 uM incubated for 24 hrs by Western blot analysis; assay type: cell-based; details: dose 0.01-10 µM
T4 sequence (P50613 whole entry, looked up): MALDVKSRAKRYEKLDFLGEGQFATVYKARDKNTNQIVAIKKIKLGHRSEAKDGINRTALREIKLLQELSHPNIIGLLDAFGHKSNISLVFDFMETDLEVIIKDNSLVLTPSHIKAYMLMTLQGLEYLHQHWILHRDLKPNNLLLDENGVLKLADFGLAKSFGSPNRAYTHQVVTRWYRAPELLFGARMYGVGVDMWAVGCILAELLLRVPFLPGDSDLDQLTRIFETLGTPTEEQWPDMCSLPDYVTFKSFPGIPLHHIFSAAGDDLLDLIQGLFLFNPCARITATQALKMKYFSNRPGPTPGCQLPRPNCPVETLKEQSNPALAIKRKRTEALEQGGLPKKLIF
T4 sequence (Q96SW2 whole entry, looked up): as the sequence (Q96SW2 whole entry, looked up) above

[11] = molecular target: T5, Protein cereblon/Cyclin-dependent kinase 6 (Homo sapiens) (UniProt Q00534+Q96SW2); test: Protac activity at CDK6/CRBN in human HEK293 cells assessed as degradation of CDK6 at 0.01 to 10 uM incubated for 24 hrs by Western blot analysis; assay type: cell-based; details: dose 0.01-10 µM
[12] = molecular target: T6, Protein cereblon/Cyclin-dependent kinase 5 (Homo sapiens) (UniProt Q00535+Q96SW2); test: Protac activity at CDK5/CRBN in human HEK293 cells assessed as degradation of CDK5 at 0.01 to 10 uM incubated for 24 hrs by Western blot analysis; assay type: cell-based; details: dose 0.01-10 µM
[13] = molecular target: T7, Protein cereblon/Cyclin-dependent kinase 4 (Homo sapiens) (UniProt P11802+Q96SW2); test: Protac activity at CDK4/CRBN in human HEK293 cells assessed as degradation of CDK4 at 0.01 to 10 uM incubated for 24 hrs by Western blot analysis; assay type: cell-based; details: dose 0.01-10 µM
T7 sequence (P11802 2-303 limits assumed): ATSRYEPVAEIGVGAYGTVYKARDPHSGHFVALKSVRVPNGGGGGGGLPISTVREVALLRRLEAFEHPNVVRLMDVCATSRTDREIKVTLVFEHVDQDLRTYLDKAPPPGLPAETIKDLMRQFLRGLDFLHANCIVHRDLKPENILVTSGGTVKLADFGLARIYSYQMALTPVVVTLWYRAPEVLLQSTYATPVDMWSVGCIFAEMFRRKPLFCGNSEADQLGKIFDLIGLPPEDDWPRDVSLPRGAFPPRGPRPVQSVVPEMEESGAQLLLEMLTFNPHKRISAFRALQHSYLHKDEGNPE
T7 sequence (Q96SW2 whole entry partner): as the sequence (Q96SW2 whole entry, looked up) above

[14] = molecular target: T8, Protein cereblon/Cyclin-dependent kinase 2 (Homo sapiens) (UniProt P24941+Q96SW2); test: Protac activity at CDK2/CRBN in human HEK293 cells assessed as degradation of CDK2 at 0.01 to 10 uM incubated for 24 hrs by Western blot analysis; assay type: cell-based; details: dose 0.01-10 µM
[15] = molecular target: T9, Protein cereblon/Cyclin-dependent kinase 1 (Homo sapiens) (UniProt P06493+Q96SW2); test: Protac activity at CDK1/CRBN in human HEK293 cells assessed as degradation of CDK1 at 0.01 to 10 uM incubated for 24 hrs by Western blot analysis; assay type: cell-based; details: dose 0.01-10 µM
T9 sequence (P06493 whole entry, looked up): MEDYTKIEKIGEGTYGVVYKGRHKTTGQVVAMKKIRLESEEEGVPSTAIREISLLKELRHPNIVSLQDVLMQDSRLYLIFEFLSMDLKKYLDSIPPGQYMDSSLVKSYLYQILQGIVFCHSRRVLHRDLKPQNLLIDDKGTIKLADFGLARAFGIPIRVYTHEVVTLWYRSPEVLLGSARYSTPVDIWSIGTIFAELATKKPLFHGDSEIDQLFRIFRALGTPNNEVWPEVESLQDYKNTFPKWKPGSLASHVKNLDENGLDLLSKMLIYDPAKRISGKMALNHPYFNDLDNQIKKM
T9 sequence (Q96SW2 whole entry, looked up): as the sequence (Q96SW2 whole entry, looked up) above

[16] = molecular target: T1, Protein cereblon/Cyclin-dependent kinase 9; test: Protac activity at CDK9/CRBN in human HEK293 cells assessed as degradation of CDK9 at 1 uM measured up to 24 hrs by Western blot analysis; assay type: cell-based; details: time hrs <=24
Outline: (§2)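 Time course in HEK293 cells at 1 μM degrader; lysates collected at indicated time points up to 24 h and probed by western blot for the various CDKs.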

[17] = molecular target: T2, Protein cereblon/Cyclin-dependent kinase 12 (Homo sapiens); test: Protac activity at CDK12/CRBN in human HEK293 cells assessed as degradation of CDK12 at 1 uM measured upto 24 hrs by Western blot analysis; assay type: cell-based; details: time hrs <=24; outline: as §2
[18] = molecular target: T3, Protein cereblon/Cyclin-dependent kinase 8 (Homo sapiens); test: Protac activity at CDK8/CRBN in human HEK293 cells assessed as degradation of CDK8 at 1 uM measured upto 24 hrs by Western blot analysis; assay type: cell-based; details: time hrs <=24; outline: as §2
[19] = molecular target: T4, Protein cereblon/Cyclin-dependent kinase 7 (Homo sapiens); test: Protac activity at CDK7/CRBN in human HEK293 cells assessed as degradation of CDK7 at 1 uM measured upto 24 hrs by Western blot analysis; assay type: cell-based; details: time hrs <=24; outline: as §2
[20] = molecular target: T5, Protein cereblon/Cyclin-dependent kinase 6 (Homo sapiens); test: Protac activity at CDK6/CRBN in human HEK293 cells assessed as degradation of CDK6 at 1 uM measured upto 24 hrs by Western blot analysis; assay type: cell-based; details: time hrs <=24; outline: as §2
[21] = molecular target: T6, Protein cereblon/Cyclin-dependent kinase 5 (Homo sapiens); test: Protac activity at CDK5/CRBN in human HEK293 cells assessed as degradation of CDK5 at 1 uM measured upto 24 hrs by Western blot analysis; assay type: cell-based; details: time hrs <=24; outline: as §2
[22] = molecular target: T7, Protein cereblon/Cyclin-dependent kinase 4 (Homo sapiens); test: Protac activity at CDK4/CRBN in human HEK293 cells assessed as degradation of CDK4 at 1 uM measured upto 24 hrs by Western blot analysis; assay type: cell-based; details: time hrs <=24; outline: as §2
[23] = molecular target: T8, Protein cereblon/Cyclin-dependent kinase 2 (Homo sapiens); test: Protac activity at CDK2/CRBN in human HEK293 cells assessed as degradation of CDK2 at 1 uM measured upto 24 hrs by Western blot analysis; assay type: cell-based; details: time hrs <=24; outline: as §2
[24] = molecular target: T9, Protein cereblon/Cyclin-dependent kinase 1 (Homo sapiens); test: Protac activity at CDK1/CRBN in human HEK293 cells assessed as degradation of CDK1 at 1 uM measured upto 24 hrs by Western blot analysis; assay type: cell-based; details: time hrs <=24; outline: as §2
[25] = molecular target: T10, Cyclin-dependent kinase 5 (Homo sapiens, UniProt Q00535); test: Inhibition of CDK5 (unknown origin)
T10 sequence (Q00535 whole entry): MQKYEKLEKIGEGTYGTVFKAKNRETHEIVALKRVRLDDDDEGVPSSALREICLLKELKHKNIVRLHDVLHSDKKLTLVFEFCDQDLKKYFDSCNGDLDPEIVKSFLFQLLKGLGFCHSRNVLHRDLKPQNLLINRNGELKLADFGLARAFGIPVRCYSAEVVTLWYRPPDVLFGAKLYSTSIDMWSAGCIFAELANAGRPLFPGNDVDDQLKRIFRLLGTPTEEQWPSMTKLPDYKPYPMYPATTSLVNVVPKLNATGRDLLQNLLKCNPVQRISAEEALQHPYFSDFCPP

[26] = molecular target: T11, Cyclin-dependent kinase 9 (Homo sapiens, UniProt P50750); test: Inhibition of CDK9 (unknown origin)
T11 sequence (P50750 whole entry): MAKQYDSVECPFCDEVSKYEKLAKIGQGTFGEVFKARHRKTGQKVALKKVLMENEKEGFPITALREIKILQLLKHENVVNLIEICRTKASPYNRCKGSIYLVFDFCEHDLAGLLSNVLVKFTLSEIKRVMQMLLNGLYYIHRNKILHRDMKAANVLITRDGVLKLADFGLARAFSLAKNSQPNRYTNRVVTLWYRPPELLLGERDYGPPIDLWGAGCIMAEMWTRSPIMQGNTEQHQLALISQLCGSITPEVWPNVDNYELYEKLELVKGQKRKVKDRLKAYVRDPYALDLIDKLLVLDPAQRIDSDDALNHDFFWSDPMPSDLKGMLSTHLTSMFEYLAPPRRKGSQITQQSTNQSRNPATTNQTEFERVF

[27] = molecular target: T1, Protein cereblon/Cyclin-dependent kinase 9; test: Protac activity at CDK9/CRBN in human HEK293 cells assessed as degradation of CDK9 at 1 uM incubated for 24 hrs in presence of pomalidomide by Western blot analysis; assay type: cell-based
Outline: (§3)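 Competition in HEK293 cells: 10 μM pomalidomide (CRBN ligand) alone or combined with 1 μM degrader for 24 h; lysates analysed by western blot.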

[28] = molecular target: T4, Protein cereblon/Cyclin-dependent kinase 7 (Homo sapiens); test: Protac activity at CDK7/CRBN in human HEK293 cells assessed as degradation of CDK7 at 10 uM incubated for 24 hrs in presence of pomalidomide by Western blot analysis; assay type: cell-based; outline: as §3
[29] = molecular target: Cyclin-dependent kinase 7 (Homo sapiens) (UniProt P50613); test: Inhibition of CDK7 in human HEK293 cells assessed as reduction in CDK7 level at 10 uM incubated for 24 hrs in presence of flavopiridol by Western blot analysis; assay type: cell-based
[30] = molecular target: T1, Protein cereblon/Cyclin-dependent kinase 9; test: Protac activity at CDK9/CRBN in human HEK293 cells assessed as degradation of CDK9 at 1 uM incubated for 24 hrs in presence of MG132 by Western blot analysis; assay type: cell-based
Outline: (§4)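 HEK293 cells co-treated for 24 h with degrader and increasing concentrations of proteasome inhibitor MG132; lysates examined by western blot.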

[31] = molecular target: T9, Protein cereblon/Cyclin-dependent kinase 1 (Homo sapiens); test: Protac activity at CDK1/CRBN in human HEK293 cells assessed as degradation of CDK1 at 1 uM incubated for 24 hrs in presence of MG132 by Western blot analysis; assay type: cell-based; outline: as §4
[32] = molecular target: T2, Protein cereblon/Cyclin-dependent kinase 12 (Homo sapiens); test: Protac activity at CDK12/CRBN in human HEK293 cells assessed as degradation of CDK12 at 1 uM incubated for 24 hrs in presence of MG132 by Western blot analysis; assay type: cell-based; outline: as §4
[33] = tested on: MIA PaCa-2; test: Antiproliferative activity against human MIA PaCa-2 cells assessed as sensitizing activity by measuring combination index at ED75 measured after 3 days in presence of ABT- 199 by Prestoblue assay; assay type: functional; details: time 3 day; outline: as §1
[34] = tested on: MIA PaCa-2; test: Antiproliferative activity against human MIA PaCa-2 cells assessed as sensitizing activity by measuring combination index at ED90 measured after 3 days in presence of ABT- 199 by Prestoblue assay; assay type: functional; details: time 3 day; outline: as §1
[35] = tested on: MIA PaCa-2; test: Antiproliferative activity against human MIA PaCa-2 cells assessed as sensitizing activity by measuring combination index at ED50 measured after 3 days in presence of WEHI-539 by Prestoblue assay; assay type: functional; details: time 3 day; outline: as §1
[36] = tested on: MIA PaCa-2; test: Antiproliferative activity against human MIA PaCa-2 cells assessed as sensitizing activity by measuring combination index at ED75 measured after 3 days in presence of WEHI-539 by Prestoblue assay; assay type: functional; details: time 3 day; outline: as §1
[37] = tested on: MIA PaCa-2; test: Antiproliferative activity against human MIA PaCa-2 cells assessed as sensitizing activity by measuring combination index at ED90 measured after 3 days in presence of WEHI-539 by Prestoblue assay; assay type: functional; details: time 3 day; outline: as §1
[38] = molecular target: T1, Protein cereblon/Cyclin-dependent kinase 9; test: Protac activity at CDK9/CRBN in human HEK293 cells assessed as degradation of CDK9 by Western blot analysis; assay type: cell-based; details: TDE = time-dependent effect
[39] = molecular target: T1, Protein cereblon/Cyclin-dependent kinase 9; test: Protac activity at CDK9/CRBN in human MIA PaCa-2 cells assessed as degradation of CDK9; assay type: cell-based
[40] = molecular target: T1, Protein cereblon/Cyclin-dependent kinase 9; test: Protac activity at CDK9/CRBN in human SUIT-2 cells assessed as degradation of CDK9; assay type: cell-based
[41] = molecular target: T10, Cyclin-dependent kinase 5; test: Binding affinity to CDK5 (unknown origin)
[42] = molecular target: T11, Cyclin-dependent kinase 9; test: Binding affinity to CDK9 (unknown origin)
[43] = molecular target: T12, Cyclin-dependent kinase 2 (Homo sapiens, UniProt P24941)
[44] = molecular target: T12, Cyclin-dependent kinase 2; remark: listed apart in the source
[45] = molecular target: T11, Cyclin-dependent kinase 9; test: Inhibition of CDK9 in human HEK293 cells assessed as reduction in CDK9 level at 1 uM incubated for 8 hrs in presence of flavopiridol by Western blot analysis

Activity [5]: Dose-Dependent Effect
DC50 [5]: 158 nM
Activity [6]: 100%
Activity [7]: inactive
Activity [8]: inactive
Activity [9]: inactive
Activity [10]: inactive
Activity [11]: inactive
Activity [12]: inactive
Activity [13]: inactive
Activity [14]: inactive
Activity [15]: inactive
Activity [16]: Active
Activity [17]: inactive
Activity [18]: inactive
Activity [19]: inactive
Activity [20]: inactive
Activity [21]: inactive
Activity [22]: inactive
Activity [23]: inactive
Activity [24]: inactive
IC50 [25]: 7 nM
IC50 [26]: 530 nM
Activity [27]: inactive
Activity [28]: inactive
Activity [29]: inactive
Activity [30]: inactive
Activity [31]: inactive
Activity [32]: inactive
Activity [38]: Tde
Activity [39]: Active
Activity [40]: Active
Kd [41]: 815 nM
Kd [42]: 1050 nM
IC50 [43]: 155 nM
Kd [44]: 385 nM
Activity [45]: inactive
SMILES: O=C(CCCOc1ccc(CC(=O)Nc2cc(C3CCC3)[nH]n2)cc1)NCCCCNc1cccc2c1C(=O)N(C1CCC(=O)NC1=O)C2=O (stereo unspecified)
CI [1]: 0.02
CI [2]: 0.1
CI [3]: 0.12
CI [4]: 0.16
CI [33]: 0.001
CI [34]: 0.001
CI [35]: 1
CI [36]: 0.6
CI [37]: 0.35
